The source made the active and inactive calls. The rule behind the calls is not given here.
Assays:
[1] = Induction of NO release in phosphate buffer at pH 7.4 at 0.1 mM measured after 5 hrs in presence of N-acetylcysteine by Griess assay; type: functional
Outline: (§1)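 Percentage of NO released in vitro measured by Griess assay against a standard curve. Incubation in 0.5 mM N-acetylcysteine, read hourly from 1 to 6 h.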

[2] = Induction of NO release in phosphate buffer at pH 7.4 at 0.1 mM measured after 6 hrs in presence of N-acetylcysteine by Griess assay; type: functional; outline: as §1
[3] = Induction of NO release in phosphate buffer at pH 7.4 at 0.1 mM measured after 1 hr in presence of N-acetylcysteine by Griess assay; type: functional; outline: as §1
[4] = Cytotoxicity against human HSF cells after 48 hrs by MTT assay; type: cell-based
Outline: (§2)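 MTT colorimetric assay. Shikonin and 5-fluorouracil served as reference agents. IC₅₀ obtained by linear regression of each compound's concentration–response curve.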

[5] = Induction of NO release in phosphate buffer at pH 7.4 at 0.1 mM measured after 4 hrs in presence of N-acetylcysteine by Griess assay; type: functional; outline: as §1
HCT-15 [6] = experiment: Cytotoxicity against human HCT15 cells after 48 hrs by MTT assay; type: functional, cell-based; conditions: HCT-15, 48 h; outline: as §2
MGC-803 = experiment: Cytotoxicity against human MGC803 cells after 48 hrs by MTT assay; type: functional, cell-based; conditions: MGC-803, 48 h; outline: as §2
[7] = Induction of NO release in phosphate buffer at pH 7.4 at 0.1 mM measured after 2 hrs in presence of N-acetylcysteine by Griess assay; type: functional; outline: as §1
[8] = Induction of NO release in phosphate buffer at pH 7.4 at 0.1 mM measured after 3 hrs in presence of N-acetylcysteine by Griess assay; type: functional; outline: as §1
Bel-7402 = experiment: Cytotoxicity against human Bel7402 cells after 48 hrs by MTT assay; type: functional, cell-based; conditions: Bel-7402, 48 h; outline: as §2
MCF7 = experiment: Cytotoxicity against human MCF7 cells after 48 hrs by MTT assay; type: functional, cell-based; conditions: MCF7, 48 h; outline: as §2
HCT-15 [9] = experiment: Induction of apoptosis in human HCT15 cells assessed as early apoptotic cells at 0.5 uM after 24 hrs by Annexin-V-FITC/propidium iodide staining based flow cytometry (reference value: 2.97%); type: functional
HCT-15 [10] = experiment: Induction of apoptosis in human HCT15 cells assessed as downregulation of Bcl2 expression at 2 uM after 24 hrs by Western blot analysis; type: functional, cell-based
Outline: (§3)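 Protein extracted from HCT-15 cells after 24 h at 0, 0.5, 1.0 or 2.0 µM. Bcl-2, Bax and cleaved caspase-3 and -9 immunoblotted, band ratios quantified by densitometry. Student's t-test used.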

HCT-15 [11] = experiment: Induction of apoptosis in human HCT15 cells assessed as viable cells at 2 uM after 24 hrs by Annexin-V-FITC/propidium iodide staining based flow cytometry (reference value: 90.4%); type: functional; conditions: HCT-15, 24 h, read-out: Activity
HCT-15 [12] = experiment: Induction of apoptosis in human HCT15 cells assessed as increase in cleaved caspase-3 levels after 24 hrs by Western blot analysis; type: functional, cell-based; outline: as §3
HCT-15 [13] = experiment: Induction of apoptosis in human HCT15 cells assessed as late apoptotic cells at 2 uM after 24 hrs by Annexin-V-FITC/propidium iodide staining based flow cytometry (reference value: 6.59%); type: functional
HCT-15 [14] = experiment: Induction of apoptosis in human HCT15 cells assessed as increase in Bax protein expression up to 2 uM after 24 hrs by Western blot analysis; type: functional, cell-based; outline: as §3
HCT-15 [15] = experiment: Induction of apoptosis in human HCT15 cells assessed as viable cells at 1 uM after 24 hrs by Annexin-V-FITC/propidium iodide staining based flow cytometry (reference value: 90.4%); type: functional; conditions: HCT-15, 24 h, read-out: Activity
HCT-15 [16] = experiment: Induction of apoptosis in human HCT15 cells assessed as nuclear fragmentation up to 1.0 uM after 24 hrs by Hoechst 33342 staining-based fluorescence microscopic method; type: functional, cell-based
Outline: (§4)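 HCT-15 cells incubated 24 h at 0, 0.5 or 1.0 µM, then stained with Hoechst 33342. Nuclei examined by fluorescence for fragmentation, chromatin condensation and staining intensity.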

HCT-15 [17] = experiment: Induction of apoptosis in human HCT15 cells assessed as chromatin condensation up to 1.0 uM after 24 hrs by Hoechst 33342 staining-based fluorescence microscopic method; type: functional, cell-based; outline: as §4
HCT-15 [18] = experiment: Induction of apoptosis in human HCT15 cells assessed as late apoptotic cells at 0.5 uM after 24 hrs by Annexin-V-FITC/propidium iodide staining based flow cytometry (reference value: 6.59%); type: functional
HCT-15 [19] = experiment: Induction of apoptosis in human HCT15 cells assessed as viable cells at 0.5 uM after 24 hrs by Annexin-V-FITC/propidium iodide staining based flow cytometry (reference value: 90.4%); type: functional; conditions: HCT-15, 24 h, read-out: Activity
HCT-15 [20] = experiment: Induction of apoptosis in human HCT15 cells assessed as increase in cleaved caspase-9 levels after 24 hrs by Western blot analysis; type: functional, cell-based; outline: as §3
HCT-15 [21] = experiment: Cell cycle arrest in human HCT15 cells assessed assessed as accumulation at G1 phase at 0.5 uM after 24 hrs by propidium iodide staining-based flow cytometric method (reference value: 36.7%); type: functional
Outline: (§5)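 HCT-15 cells seeded in 6-well plates, exposed to 0, 0.5 or 1.0 µM for 24 h, then harvested and stained with propidium iodide. DNA content read by flow cytometry and G1, S and G2/M fractions calculated. Comparison with untreated control by Student's t-test.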

HCT-15 [22] = experiment: Cell cycle arrest in human HCT15 cells assessed assessed as accumulation at G2/M phase at 0.5 to 1.0 uM after 24 hrs by propidium iodide staining-based flow cytometric method; type: functional; conditions: in the assay text read “accumulation at G1 phase” for “accumulation at G2/M phase”; outline: as §5
HCT-15 [23] = experiment: Induction of apoptosis in human HCT15 cells assessed as early apoptotic cells at 2 uM after 24 hrs by Annexin-V-FITC/propidium iodide staining based flow cytometry (reference value: 2.97%); type: functional
HCT-15 [24] = experiment: Induction of apoptosis in human HCT15 cells assessed as necrotic cells at 2 uM after 24 hrs by Annexin-V-FITC/propidium iodide staining based flow cytometry (reference value: 0.005%); type: functional
HCT-15 [25] = experiment: Induction of apoptosis in human HCT15 cells assessed as early apoptotic cells at 1 uM after 24 hrs by Annexin-V-FITC/propidium iodide staining based flow cytometry (reference value: 2.97%); type: functional
HCT-15 [26] = experiment: Induction of apoptosis in human HCT15 cells after 24 hrs by Annexin-V-FITC/propidium iodide staining based flow cytometry; type: functional, cell-based
HCT-15 [27] = experiment: Cell cycle arrest in human HCT15 cells assessed assessed as accumulation at G1 phase at 1.0 uM after 24 hrs by propidium iodide staining-based flow cytometric method (reference value: 36.7%); type: functional; outline: as §5
HCT-15 [28] = experiment: Induction of apoptosis in human HCT15 cells assessed as necrotic cells at 0.5 uM after 24 hrs by Annexin-V-FITC/propidium iodide staining based flow cytometry (reference value: 0.005%); type: functional
HCT-15 [29] = experiment: Induction of apoptosis in human HCT15 cells assessed as necrotic cells at 1 uM after 24 hrs by Annexin-V-FITC/propidium iodide staining based flow cytometry (reference value: 0.005%); type: functional
HCT-15 [30] = experiment: Induction of apoptosis in human HCT15 cells assessed as late apoptotic cells at 1 uM after 24 hrs by Annexin-V-FITC/propidium iodide staining based flow cytometry (reference value: 6.59%); type: functional
HCT-15 [31] = experiment: Cell cycle arrest in human HCT15 cells assessed assessed as accumulation at S phase at 0.5 to 1.0 uM after 24 hrs by propidium iodide staining-based flow cytometric method; type: functional; conditions: in the assay text read “accumulation at G1 phase” for “accumulation at S phase”; outline: as §5

## COc1ccc(C(=O)SC(CC=C(C)C)c2cc(OC)c3c(c2OC)/C(=N/O)C=C/C3=N\O)cc1 (configuration not stated)
[1]
  Activity: 0.059%
[2]
  Activity: 0.053%
[3]
  Activity: 0.038%
[4]
  IC50: > 50000 nM
[5]
  Activity: 0.064%
HCT-15 [6]
  IC50: 610 nM
MGC-803
  IC50: 930 nM
[7]
  Activity: 0.045%
[8]
  Activity: 0.058%
Bel-7402
  IC50: 1090 nM
MCF7
  IC50: 17000 nM

## COc1ccc(C(=O)SC(CC=C(C)C)c2cc(OC)c3c(c2OC)/C(=N/O)C=C/C3=N\O)cc1OC (configuration not stated)
[1]
  Activity: 0.073%
[2]
  Activity: 0.065%
[3]
  Activity: 0.041%
[4]
  IC50: > 50000 nM
[5]
  Activity: 0.079%
HCT-15 [6]
  IC50: 390 nM
MGC-803
  IC50: 1170 nM
[7]
  Activity: 0.05%
[8]
  Activity: 0.063%
Bel-7402
  IC50: 660 nM
MCF7
  IC50: 14900 nM

## COc1cc(C(CC=C(C)C)SCCC(C)C)c(OC)c2c1/C(=N/O)C=C/C2=N\O (configuration not stated)
[1]
  Activity: 0.029%
[2]
  Activity: 0.024%
[3]
  Activity: 0.023%
[4]
  IC50: > 50000 nM
[5]
  Activity: 0.038%
HCT-15 [6]
  IC50: 1140 nM
MGC-803
  IC50: 3360 nM
[7]
  Activity: 0.027%
[8]
  Activity: 0.033%
Bel-7402
  IC50: 5430 nM
MCF7
  IC50: 27200 nM

## COc1cc(C(=O)SC(CC=C(C)C)c2cc(OC)c3c(c2OC)/C(=N/O)C=C/C3=N\O)cc(OC)c1OC (configuration not stated)
[1]
  Activity: 0.084%
HCT-15 [9]
  Activity: 4.56%
HCT-15 [10]
  Activity: Active
HCT-15 [11]
  viability at 2 µM: 22.4%
HCT-15 [12]
  Activity: Dose-dependent effect
[2]
  Activity: 0.079%
HCT-15 [13]
  Activity: 57.3%
HCT-15 [14]
  Activity: Active
HCT-15 [15]
  viability at 1 µM: 58%
[3]
  Activity: 0.049%
[4]
  IC50: > 50000 nM
[5]
  Activity: 0.091%
HCT-15 [6]
  IC50: 270 nM
HCT-15 [16]
  Activity: Active
HCT-15 [17]
  Activity: Active
MGC-803
  IC50: 860 nM
HCT-15 [18]
  Activity: 9.43%
[7]
  Activity: 0.063%
HCT-15 [19]
  viability at 0.5 µM: 86%
HCT-15 [20]
  Activity: Dose-dependent effect
HCT-15 [21]
  Activity: 44.1%
[8]
  Activity: 0.076%
HCT-15 [22]
  Activity: Active
HCT-15 [23]
  Activity: 20.1%
HCT-15 [24]
  Activity: 0.088%
HCT-15 [25]
  Activity: 18.3%
HCT-15 [26]
  Activity: Dose-dependent effect
Bel-7402
  IC50: 450 nM
HCT-15 [27]
  Activity: 49.9%
HCT-15 [28]
  Activity: 0.018%
HCT-15 [29]
  Activity: 0.021%
MCF7
  IC50: 9230 nM
HCT-15 [30]
  Activity: 23.7%
HCT-15 [31]
  Activity: Active
